Measurements as given in ChEMBL document CHEMBL4706706, “Structure-activity relationship and mechanistic studies for a series of cinnamyl hydroxamate histone deacetylase inhibitors” (Bioorg Med Chem, 2021).
Active and inactive are the calls of the source. No cut-off for these calls is given here.

Key:
[1] = test system: Jurkat; assay: Cytotoxicity against human Jurkat cells assessed as reduction in cell proliferation at IC50 measured after 48 hrs by Ki-67 staining based fluorescence assay; type: functional
Outline: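 Ki-67 stained per kit instructions; mean fluorescence intensity by flow cytometry, normalized to untreated cells; at least three independent experiments, ANOVA with Bonferroni post-test.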

[2] = test system: Jurkat; assay: Induction of apoptosis in human Jurkat cells assessed as viable cells at 0.5 times IC50 measured after 48 hrs by Annexin V-FITC/7AAD staining based flow cytometry (reference value: 85.2%); type: functional
[3] = test system: HCT-116; assay: Cytotoxicity against human HCT-116 cells assessed as reduction in cell viability measured after 72 hrs by MTT assay; type: functional, cell-based; settings: HCT-116, 72 h
[4] = test system: MCF7; assay: Cytotoxicity against human MCF7 cells assessed as reduction in cell viability measured after 72 hrs by MTT assay; type: functional, cell-based; settings: MCF7, 72 h
[5] = test system: Jurkat; assay: Cytotoxicity against human Jurkat cells assessed as reduction in cell viability measured after 72 hrs by MTT assay; type: functional, cell-based
[6] = test system: NAMALVA; assay: Cytotoxicity against human NAMALVA cells assessed as reduction in cell viability measured after 72 hrs by MTT assay; type: functional, cell-based
[7] = Cytotoxicity against human HS5 cells assessed as reduction in cell viability measured after 72 hrs by MTT assay; type: ADME, cell-based; settings: HS5, 72 h
[8] = Selectivity index, ratio of IC50 for human HS5 cells to IC50 for human Jurkat cells
[9] = Selectivity index, ratio of IC50 for human HS5 cells to IC50 for human NAMALVA cells
[10] = Selectivity ratio of IC50 for human HCT-116 cells to IC50 for human Jurkat cells; type: functional
[11] = Selectivity ratio of IC50 for human HCT-116 cells to IC50 for human NAMALVA cells; type: functional
[12] = test system: Jurkat; assay: Cytotoxicity against human Jurkat cells assessed as reduction in cell viability MTT assay; type: functional, cell-based; settings: time 24-72 hrs, TDE = time-dependent effect
Outline: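 Jurkat cells (2 × 10^4/well) in RPMI with 10% FBS and 1% penicillin–streptomycin, exposed 24, 48 and 72 h to compound (0.0032–50 μM); 1% DMSO as negative control. MTT at 0.5 mg/mL final for 3 h, formazan dissolved in 0.1 N HCl/isopropanol. IC50 with 95% confidence intervals from sigmoidal nonlinear regression; mean ± SEM.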

[13] = test system: Jurkat; assay: Cytotoxicity against human Jurkat cells assessed as reduction in cell viability measured after 24 hrs MTT assay; type: functional, cell-based
[14] = test system: Jurkat; assay: Cytotoxicity against human Jurkat cells assessed as reduction in cell viability measured after 48 hrs MTT assay; type: functional, cell-based
[15] = test system: Jurkat; assay: Induction of apoptosis in human Jurkat cells assessed as early apoptotic cells at 0.5 times IC50 measured after 48 hrs by Annexin V-FITC/7AAD staining based flow cytometry (reference value: 6.05%); type: functional
[16] = test system: Jurkat; assay: Induction of apoptosis in human Jurkat cells assessed as late apoptotic cells at 0.5 times IC50 measured after 48 hrs by Annexin V-FITC/7AAD staining based flow cytometry (reference value: 6.77%); type: functional
[17] = test system: Jurkat; assay: Induction of apoptosis in human Jurkat cells assessed as necrotic cells at 0.5 times IC50 measured after 48 hrs by Annexin V-FITC/7AAD staining based flow cytometry (reference value: 0.23%); type: functional
[18] = test system: NAMALVA; assay: Induction of apoptosis in human NAMALVA cells assessed as viable cells at 0.5 times IC50 measured after 48 hrs by Annexin V-FITC/7AAD staining based flow cytometry (reference value: 90.4%); type: functional
[19] = test system: NAMALVA; assay: Induction of apoptosis in human NAMALVA cells assessed as early apoptotic cells at 0.5 times IC50 measured after 48 hrs by Annexin V-FITC/7AAD staining based flow cytometry (reference value: 5.07%); type: functional
[20] = test system: NAMALVA; assay: Induction of apoptosis in human NAMALVA cells assessed as late apoptotic cells at 0.5 times IC50 measured after 48 hrs by Annexin V-FITC/7AAD staining based flow cytometry (reference value: 3.52%); type: functional
[21] = test system: NAMALVA; assay: Induction of apoptosis in human NAMALVA cells assessed as necrotic cells at 0.5 times IC50 measured after 48 hrs by Annexin V-FITC/7AAD staining based flow cytometry (reference value: 1.05%); type: functional
[22] = biological target: T1, Protein deacetylase HDAC6 (Homo sapiens) (UniProt Q9UBN7); assay: Inhibition of HDAC6 in human Jurkat cells assessed as increase in acetylated alpha-tubulin expression at IC50 measured after 48 hrs by Western blot analysis; type: cell-based
T1 sequence (whole entry): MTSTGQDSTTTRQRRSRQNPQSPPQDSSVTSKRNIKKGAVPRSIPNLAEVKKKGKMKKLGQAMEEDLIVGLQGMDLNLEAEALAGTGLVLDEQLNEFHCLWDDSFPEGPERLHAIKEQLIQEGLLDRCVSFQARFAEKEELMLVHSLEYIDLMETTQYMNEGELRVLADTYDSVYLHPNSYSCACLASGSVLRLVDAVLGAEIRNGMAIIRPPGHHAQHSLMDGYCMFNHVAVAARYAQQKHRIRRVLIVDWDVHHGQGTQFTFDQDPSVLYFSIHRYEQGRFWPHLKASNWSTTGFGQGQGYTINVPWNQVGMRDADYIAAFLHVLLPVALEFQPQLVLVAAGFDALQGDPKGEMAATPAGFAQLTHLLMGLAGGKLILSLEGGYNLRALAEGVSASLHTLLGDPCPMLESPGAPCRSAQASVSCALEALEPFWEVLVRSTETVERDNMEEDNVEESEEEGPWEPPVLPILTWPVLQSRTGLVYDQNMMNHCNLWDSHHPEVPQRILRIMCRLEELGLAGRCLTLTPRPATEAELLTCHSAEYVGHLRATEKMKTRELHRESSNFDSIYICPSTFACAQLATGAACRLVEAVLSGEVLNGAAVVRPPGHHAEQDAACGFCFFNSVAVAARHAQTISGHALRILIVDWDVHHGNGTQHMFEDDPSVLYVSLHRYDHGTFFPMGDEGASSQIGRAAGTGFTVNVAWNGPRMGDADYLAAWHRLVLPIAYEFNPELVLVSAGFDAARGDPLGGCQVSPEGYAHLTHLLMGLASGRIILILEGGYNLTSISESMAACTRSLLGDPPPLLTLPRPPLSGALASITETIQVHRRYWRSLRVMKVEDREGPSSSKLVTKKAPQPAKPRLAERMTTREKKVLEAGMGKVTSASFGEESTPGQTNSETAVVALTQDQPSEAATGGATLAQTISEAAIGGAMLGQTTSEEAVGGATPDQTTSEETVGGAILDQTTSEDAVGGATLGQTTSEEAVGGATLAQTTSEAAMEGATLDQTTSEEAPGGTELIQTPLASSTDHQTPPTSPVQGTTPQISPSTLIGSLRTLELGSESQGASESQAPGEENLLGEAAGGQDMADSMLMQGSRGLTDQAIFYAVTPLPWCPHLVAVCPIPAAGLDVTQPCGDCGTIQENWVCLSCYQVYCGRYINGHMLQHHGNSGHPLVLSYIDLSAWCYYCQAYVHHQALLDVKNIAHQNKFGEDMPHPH

[23] = biological target: T1, Protein deacetylase HDAC6 (Homo sapiens); assay: Inhibition of HDAC6 in human NAMALVA cells assessed as increase in acetylated alpha-tubulin expression at IC50 measured after 48 hrs by Western blot analysis; type: cell-based
[24] = biological target: T2, Histone deacetylase (Homo sapiens) (UniProt Q13547+O15379+Q9UBN7+Q92769+Q9UQL6+Q8WUI4+Q9BY41+Q96DB2+P56524+Q9UKV0+Q969S8); assay: Inhibition of HDAC in human Jurkat cells assessed as increase in gammaH2AX expression at IC50 measured after 48 hrs by Western blot analysis; type: cell-based
[25] = biological target: T2, Histone deacetylase (Homo sapiens); assay: Inhibition of HDAC in human NAMALVA cells assessed as increase in gammaH2AX expression at IC50 measured after 48 hrs by Western blot analysis; type: cell-based
[26] = test system: Jurkat; assay: Effect on phosphoserine expression in human Jurkat cells at IC50 measured after 48 hrs by Western blot analysis; type: functional, cell-based
[27] = test system: Jurkat; assay: Effect on phosphotyrosine expression in human Jurkat cells at IC50 measured after 48 hrs by Western blot analysis; type: functional, cell-based
[28] = test system: NAMALVA; assay: Effect on phosphoserine expression in human NAMALVA cells at IC50 measured after 48 hrs by Western blot analysis; type: functional, cell-based
[29] = test system: NAMALVA; assay: Effect on phosphotyrosine expression in human NAMALVA cells at IC50 measured after 48 hrs by Western blot analysis; type: functional, cell-based

For `O=C(/C=C/c1ccc(NC(=O)Nc2ccc([N+](=O)[O-])cc2)cc1)NO`, the Activity [1] was “Active”, the Activity [2] was 87.1% and the IC50 [3] was 12.6 µM. It also gave an IC50 [4] of over 50 µM, an IC50 [5] of 0.09 µM and an IC50 [6] of 0.58 µM. The IC50 [7] was 3 µM, the “Ratio IC50” value [8] was 33 and the “Ratio IC50” value [9] was 5. The “Ratio IC50” value [10] was 140, the “Ratio IC50” value [11] was 22 and the Activity [12] was “Tde”. The IC50 [13] was 2.7 µM, the IC50 [14] was 0.7 µM and the Activity [15] was 5.74%. It also gave an Activity [16] of 7.03%, an Activity [17] of 0.18% and an Activity [18] of 82.8%. It also gave an Activity [19] of 10.1%, an Activity [20] of 5.89% and an Activity [21] of 1.2%. For the same molecule, the inhibition [22] was “Active”, the inhibition [23] was “Active” and the inhibition [24] was “Active”. The inhibition [25] was “Active”, the inhibition [26] was “inactive” and the inhibition [27] was “inactive”. The inhibition [28] was “inactive” and the inhibition [29] was “inactive”.
For `COc1ccc(NC(=O)Nc2ccc(/C=C/C(=O)NO)cc2)cc1`, the Activity [1] was “Active”, the Activity [2] was 82.2% and the IC50 [3] was 11.9 µM. The IC50 [4] was over 50 µM, the IC50 [5] was 0.11 µM and the IC50 [6] was 0.46 µM. For the same molecule, the IC50 [7] was 3 µM, the “Ratio IC50” value [8] was 27 and the “Ratio IC50” value [9] was 7. The “Ratio IC50” value [10] was 108, the “Ratio IC50” value [11] was 26 and the Activity [12] was “Tde”. For the same molecule, the IC50 [13] was 1.8 µM, the IC50 [14] was 0.7 µM and the Activity [15] was 9.66%. For the same molecule, the Activity [16] was 7.77%, the Activity [17] was 0.39% and the Activity [18] was 82.9%. It also gave an Activity [19] of 10.2%, an Activity [20] of 5.42% and an Activity [21] of 1.46%. The inhibition [22] was “Active”, the inhibition [23] was “Active” and the inhibition [24] was “Active”. The inhibition [25] was “Active”, the inhibition [26] was “inactive” and the inhibition [27] was “inactive”. The inhibition [28] was “inactive” and the inhibition [29] was “inactive”.
With `O=C(/C=C/c1ccc(NC(=O)Nc2ccccc2)cc1)NO` the Activity [1] was “Active”, the Activity [2] was 87.4% and the IC50 [3] was 6.49 µM. It also gave an IC50 [4] of over 50 µM, an IC50 [5] of 0.16 µM and an IC50 [6] of 0.3 µM. For the same molecule, the IC50 [7] was 1 µM, the “Ratio IC50” value [8] was 6 and the “Ratio IC50” value [9] was 3. For the same molecule, the “Ratio IC50” value [10] was 41, the “Ratio IC50” value [11] was 22 and the Activity [12] was “Tde”. It also gave an IC50 [13] of 2.7 µM, an IC50 [14] of 1.2 µM and an Activity [15] of 7.03%. For the same molecule, the Activity [16] was 4.39%, the Activity [17] was 0.31% and the Activity [18] was 81.4%. It also gave an Activity [19] of 12.4%, an Activity [20] of 5.2% and an Activity [21] of 1.05%. The inhibition [22] was “Active”, the inhibition [23] was “Active” and the inhibition [24] was “Active”. The inhibition [25] was “Active”, the inhibition [26] was “inactive” and the inhibition [27] was “inactive”. The inhibition [28] was “inactive” and the inhibition [29] was “inactive”.
